Data set [1] relates to Rattus norvegicus. As to the kind of experiment: Compound was evaluated for the distribution of radioactivity in female rat spleen at time interval 30 minutes following intravenous administration of [123mTe]- Labeled-DL-cu-Amino-r-( phenyltel1uro) butyric Acid, expressed as mean dose per gram of tis. Format: ADME, organism-based. Particulars: in vivo, 0.5 h. Summed up: (§1)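 Female Fischer 344 rats, 10–12 weeks old (180–210 g), fed ad libitum, given the 123mTe-labeled amino acid through a lateral tail vein under ether anesthesia. The basic solution was neutralized to pH ~8 with 1 N HCl and filtered (0.22 μm) before injection. Rats were decapitated at 30 min, 60 min, 4 h or 24 h. Organs were rinsed in saline and weighed, and radioactivity was counted on a Ge(Li) analyzer. Values are %dose/g, mean ± SD of 3 rats.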

The subject of data set [2] is Rattus norvegicus. Nature of the data set: Compound was evaluated for the distribution of radioactivity in female rat blood at time interval 60 minutes following intravenous administration of [123mTe]- Labeled-DL-cu-Amino-r-( phenyltel1uro) butyric Acid, expressed as mean dose per gram of tiss. It is filed as ADME, organism-based. Particulars: in vivo, 1 h. Summed up:
as §1

Data set [3] relates to Rattus norvegicus. Nature of the data set: Compound was evaluated for the distribution of radioactivity in female rat spleen at time interval 4 hours following intravenous administration of [123mTe]- Labeled-DL-cu-Amino-r-( phenyltel1uro) butyric Acid, expressed as mean dose per gram of tissue. It is filed as ADME, organism-based. The settings on record: in vivo. Summed up:
as §1

For data set [4], the system named is Rattus norvegicus. As to the kind of experiment: Compound was evaluated for the distribution of radioactivity in female rat kidneys at time interval 60 minutes following intravenous administration of [123mTe]- Labeled-DL-cu-Amino-r-( phenyltel1uro) butyric Acid, expressed as mean dose per gram of ti. Format: ADME, organism-based, Kidney. The settings on record: in vivo, 1 h. Summed up: as §1

Data set [5] has as its system Rattus norvegicus. As to the kind of experiment: Compound was evaluated for the distribution of radioactivity in female rat kidneys at time interval 4 hours following intravenous administration of [123mTe]- Labeled-DL-cu-Amino-r-( phenyltel1uro) butyric Acid, expressed as mean dose per gram of tissu. Particulars: in vivo. Format: ADME, organism-based, Kidney. Summed up:
as §1

In data set [6] the test system is Rattus norvegicus. As to the kind of experiment: Compound was evaluated for the distribution of radioactivity in female rat kidneys at time interval 24 hours following intravenous administration of [123mTe]- Labeled-DL-cu-Amino-r-( phenyltel1uro) butyric Acid, expressed as mean dose per gram of tiss. Format: ADME, organism-based, Kidney. Particulars: in vivo. Summed up:
as §1

The test system of data set [7] is Rattus norvegicus. Nature of the data set: Compound was evaluated for the distribution of radioactivity in female rat blood at time interval 4 hours following intravenous administration of [123mTe]- Labeled-DL-cu-Amino-r-( phenyltel1uro) butyric Acid, expressed as mean dose per gram of tissue. It is filed as ADME, organism-based. Particulars: in vivo. Summed up: as §1

The subject of data set [8] is Rattus norvegicus. Nature of the data set: Compound was evaluated for the distribution of radioactivity in female rat kidneys at time interval 30 minutes following intravenous administration in kidneys of [123mTe]- Labeled-DL-cu-Amino-r-( phenyltel1uro) butyric Acid, expressed as mean dose per. It is filed as ADME, organism-based, Kidney. Particulars: in vivo, 0.5 h. Summed up: as §1

For data set [9], the system named is Rattus norvegicus. Nature of the data set: Compound was evaluated for the distribution of radioactivity in female rat liver at time interval 30 minutes following intravenous administration of [123mTe]- Labeled-DL-cu-Amino-r-( phenyltel1uro) butyric Acid, expressed as mean dose per gram of tiss. It is filed as ADME, organism-based. The settings on record: in vivo, 0.5 h. Summed up: as §1

Data set [10] relates to Rattus norvegicus. As to the kind of experiment: Compound was evaluated for the distribution of radioactivity in female rat pancreas at time interval 4 hours following intravenous administration of [123mTe]- Labeled-DL-cu-Amino-r-( phenyltel1uro) butyric Acid, expressed as mean dose per gram of tiss. Format: ADME, organism-based. The settings on record: in vivo. Summed up: as §1

Data set [11] has as its system Rattus norvegicus. As to the kind of experiment: Compound was evaluated for the distribution of radioactivity in female rat pancreas at time interval 24 hours following intravenous administration of [123mTe]- Labeled-DL-cu-Amino-r-( phenyltel1uro) butyric Acid, expressed as mean dose per gram of tissue. It is filed as ADME, organism-based. Particulars: in vivo. Summed up:
as §1

Data set [12] deals with Rattus norvegicus. As to the kind of experiment: Compound was evaluated for the distribution of radioactivity in female rat spleen at time interval 60 minutes following intravenous administration of [123mTe]- Labeled-DL-cu-Amino-r-( phenyltel1uro) butyric Acid, expressed as mean dose per gram of tis. It is filed as ADME, organism-based. The settings on record: in vivo, 1 h. Summed up:
as §1

The subject of data set [13] is Rattus norvegicus. As to the kind of experiment: Compound was evaluated for the distribution of radioactivity in female rat pancreas at time interval 30 minutes following intravenous administration of [123mTe]- Labeled-DL-cu-Amino-r-( phenyltel1uro) butyric Acid, expressed as mean dose per gram of t. Format: ADME, organism-based. Particulars: in vivo, 0.5 h. Summed up:
as §1

In data set [14] the test system is Rattus norvegicus. As to the kind of experiment: Compound was evaluated for the distribution of radioactivity in female rat liver at time interval 4 hours following intravenous administration of [123mTe]- Labeled-DL-cu-Amino-r-( phenyltel1uro) butyric Acid, expressed as mean dose per gram of tissue. Format: ADME, organism-based. The settings on record: in vivo. Summed up:
as §1

Data set [15] deals with Rattus norvegicus. Nature of the data set: Compound was evaluated for the distribution of radioactivity in female rat liver at time interval 60 minutes following intravenous administration of [123mTe]- Labeled-DL-cu-Amino-r-( phenyltel1uro) butyric Acid, expressed as mean dose per gram of tiss. Format: ADME, organism-based. Particulars: in vivo, 1 h. Summed up: as §1
Data set [16] relates to Rattus norvegicus. Nature of the data set: Compound was evaluated for the distribution of radioactivity in female rat spleene at time interval 24 hours following intravenous administration of [123mTe]- Labeled-DL-cu-Amino-r-( phenyltel1uro) butyric Acid, expressed as mean dose per gram of tiss. Format: ADME, organism-based, Spleen. The settings on record: in vivo. Summed up: as §1

The subject of data set [17] is Rattus norvegicus. Nature of the data set: Compound was evaluated for the distribution of radioactivity in female rat pancreas at time interval 60 minutes following intravenous administration of [123mTe]- Labeled-DL-cu-Amino-r-( phenyltel1uro) butyric Acid, expressed as mean dose per gram of t. The settings on record: in vivo, 1 h. Format: ADME, organism-based. Summed up: as §1

In data set [18] the test system is Rattus norvegicus. As to the kind of experiment: Compound was evaluated for the distribution of radioactivity in female rat blood at time interval 24 hours following intravenous administration of [123mTe]- Labeled-DL-cu-Amino-r-( phenyltel1uro) butyric Acid, expressed as mean dose per gram of tissue. Format: ADME, organism-based. Particulars: in vivo. Summed up: as §1

Data set [19] concerns Rattus norvegicus. Nature of the data set: Compound was evaluated for the distribution of radioactivity in female rat blood at time interval 30 minutes following intravenous administration of [123mTe]- Labeled-DL-cu-Amino-r-( phenyltel1uro) butyric Acid, expressed as mean dose per gram of tiss. The settings on record: in vivo, 0.5 h. Format: ADME, organism-based. Summed up: as §1

The subject of data set [20] is Rattus norvegicus. As to the kind of experiment: Compound was evaluated for the distribution of radioactivity in female rat liver at time interval 24 hours following intravenous administration of [123mTe]- Labeled-DL-cu-Amino-r-( phenyltel1uro) butyric Acid, expressed as mean dose per gram of tissue. Format: ADME, organism-based. Particulars: in vivo. Summed up: as §1

This note sets out measurements from ChEMBL document CHEMBL1121653, “Potential pancreatic imaging agents. Tellurium-123m labeled DL-alpha-amino-gamma-(phenyltelluro)butyric acid” (J Med Chem, 1981).

Structures are written as SMILES.

Turning to `NC(CC[Te]c1ccccc1)C(=O)O` (stereo not given), the Dose turned out to be 0.129% in the data set with Rattus norvegicus [1]; 0.497% in the data set with Rattus norvegicus [2]; 0.234% in the data set with Rattus norvegicus [3]; 2.628% in the data set with Rattus norvegicus [4]; 2.169% in the data set on Rattus norvegicus [5]; 1.489% in the data set with Rattus norvegicus [6]. In addition, the Dose amounted to 0.451% in the data set with Rattus norvegicus [7]; 1.019% in the data set with Rattus norvegicus [8]; 0.32% in the data set with Rattus norvegicus [9]; 0.434% in the data set with Rattus norvegicus [10]; 0.334% with Rattus norvegicus [11]; 0.238% in the data set on Rattus norvegicus [12]. The Dose amounted to 0.206% with Rattus norvegicus [13]; 1.046% with Rattus norvegicus [14]; 0.534% in the data set on Rattus norvegicus [15]; 0.28% with Rattus norvegicus [16]; 0.654% with Rattus norvegicus [17]; 0.485% in the data set on Rattus norvegicus [18]. Moreover, the Dose with Rattus norvegicus [19] turned out to be 0.208%; in the data set with Rattus norvegicus [20], 2.139%.
